Data: ChEMBL document CHEMBL1138388, “Chemically programmed antibodies: endothelin receptor targeting CovX-Bodies” (Bioorg Med Chem Lett, 2007)
Activity calls are given as the source filed them. The rule behind the calls is not given here.

Tests used:
Endothelin-1 receptor = target: T1, Endothelin-1 receptor (Homo sapiens, UniProt P25101); test: Displacement of [125I]ET1 from human ETA receptor expressed in CHO cells; format: cell-based
T1 sequence (P25101 whole entry): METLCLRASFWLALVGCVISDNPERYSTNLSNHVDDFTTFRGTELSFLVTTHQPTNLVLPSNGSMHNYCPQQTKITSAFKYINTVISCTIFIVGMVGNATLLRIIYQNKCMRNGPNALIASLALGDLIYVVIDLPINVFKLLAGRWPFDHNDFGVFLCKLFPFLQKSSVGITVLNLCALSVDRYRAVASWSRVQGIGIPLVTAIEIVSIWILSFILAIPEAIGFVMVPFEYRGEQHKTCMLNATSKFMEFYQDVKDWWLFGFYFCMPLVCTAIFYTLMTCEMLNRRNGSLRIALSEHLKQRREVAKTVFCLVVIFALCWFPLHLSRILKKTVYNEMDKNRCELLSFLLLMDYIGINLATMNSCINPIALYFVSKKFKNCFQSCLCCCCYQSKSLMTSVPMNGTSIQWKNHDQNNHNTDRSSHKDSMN
Outline: (§1)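 Competitive binding against 125I-labeled ET-1 on CHO cells stably expressing human ETA or ETB receptor. Six concentrations, 1 µM to 10 pM, at least three measurements each. IC50 taken from the means.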

[1] = target: T2, Endothelin receptor type B (Homo sapiens, UniProt P24530); test: Displacement of [125I]ET1 from human ETB receptor expressed in CHO cells; format: cell-based; outline: as §1
T2 sequence (P24530 whole entry): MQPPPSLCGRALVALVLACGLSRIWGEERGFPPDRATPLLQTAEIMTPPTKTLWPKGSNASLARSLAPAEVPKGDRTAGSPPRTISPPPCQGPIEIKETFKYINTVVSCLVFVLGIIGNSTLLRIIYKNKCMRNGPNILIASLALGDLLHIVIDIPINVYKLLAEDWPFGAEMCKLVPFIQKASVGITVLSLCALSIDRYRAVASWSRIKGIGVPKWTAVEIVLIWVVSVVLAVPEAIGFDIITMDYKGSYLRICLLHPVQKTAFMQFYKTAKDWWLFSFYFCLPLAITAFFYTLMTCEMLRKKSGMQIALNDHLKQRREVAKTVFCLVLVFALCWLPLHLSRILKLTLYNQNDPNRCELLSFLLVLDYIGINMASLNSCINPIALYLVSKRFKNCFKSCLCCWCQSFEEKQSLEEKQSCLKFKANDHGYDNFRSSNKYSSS

Homo sapiens = species on record: Homo sapiens; test: Selectivity for human ETA receptor over human ETB receptor
PC-3 [2] = test: Inhibition of tumor growth in human PC3 cells xenografted mouse at 2 mg/kg after 31 days; format: functional; conditions: PC-3, 744 h
Outline: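 PC-3 prostate cancer xenograft. Dosing at 2 mg/kg […]. Tumor volume growth inhibition read at day 31 against vehicle control. Significance by one-way ANOVA with Dunnett's test to vehicle.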

PC-3 [3] = test: Inhibition of tumor growth in PC3 cells xenografted mouse at 0.25 mg/kg administered once weekly for 31 days; format: functional, organism-based; parameters: dose 0.25 mg/kg; conditions: Homo sapiens
Outline: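 PC-3 prostate cancer xenograft. Dosing at 0.25 mg/kg once weekly. Tumor volume tracked to day 31 against vehicle control. Significance by one-way ANOVA with Dunnett's multiple comparison test to vehicle.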

| Compound | IC50 (Endothelin-1 receptor) | IC50 [1] | Ratio IC50 (Homo sapiens) | inhibition in vivo at 2 mg/kg (PC-3 [2]) | Activity (PC-3 [3]) |
| --- | --- | --- | --- | --- | --- |
| CC(=O)CC(=O)CCc1ccc(NC(=O)CCOCCOCCOCCOc2ccc(-c3ccccc3S(=O)(=O)Nc3ccno3)c(CN(C)C(=O)CC(C)(C)C)c2)cc1 | 0.0449 µM | > 10 µM | – | – | – |
| CC(=O)CC(=O)CCc1ccc(NC(=O)CCOCCOCCOCCOCCOCCOCCOCCC(=O)N(C)Cc2cc(-c3ncco3)ccc2-c2ccccc2S(=O)(=O)Nc2ccno2)cc1 | 0.008 µM | 4.69 µM | 564 | – | – |
| CC(=O)CC(=O)CCc1ccc(NC(=O)CCOCCOCCOCCOCCOCCOCCOCCOCCOCCOCCOCCNC(=O)CCCC(=O)N(C)Cc2cc(-c3ncco3)ccc2-c2ccccc2S(=O)(=O)Nc2ccno2)cc1 | 0.0077 µM | 4.51 µM | 564 | – | – |
| CC(=O)CC(=O)CCc1ccc(NC(=O)CCOCCOCCOCCOCCOc2ccc(CCC(=O)N(C)Cc3cc(-c4ncco4)ccc3-c3ccccc3S(=O)(=O)Nc3ccno3)cc2)cc1 | 0.0216 µM | 4.92 µM | 228 | – | – |

The next compounds have a lower IC50 (Endothelin-1 receptor) than those just listed; values first:

| IC50 (Endothelin-1 receptor) | IC50 [1] | Ratio IC50 (Homo sapiens) | Compound | inhibition in vivo at 2 mg/kg (PC-3 [2]) | Activity (PC-3 [3]) |
| --- | --- | --- | --- | --- | --- |
| 0.0046 µM | 1.91 µM | 420 | CC(=O)CC(=O)CCc1ccc(NC(=O)CCOCCOCCOCCOCCOc2ccc(CC(=O)N(C)Cc3cc(-c4ncco4)ccc3-c3ccccc3S(=O)(=O)Nc3ccno3)cc2)cc1 | – | – |
| 0.0016 µM | 1.11 µM | 1120 | CC(=O)CC(=O)CCc1ccc(NC(=O)CCOCCOCCOCCOCC(=O)N(C)Cc2cc(-c3ncco3)ccc2-c2ccccc2S(=O)(=O)Nc2ccno2)cc1 | – | inactive |
| 0.001 µM | 6 µM | 8980 | CN(Cc1cc(-c2ncco2)ccc1-c1ccccc1S(=O)(=O)Nc1ccno1)C(=O)CC(C)(C)C | 50% | – |
